From ChEMBL document CHEMBL1125309, “Discovery of a novel class of orally active, non-peptide angiotensin II antagonists” (J Med Chem, 1992)
pKi: −log10 of the molar value.

How the values were obtained:
[1] = biological target: T1, Type-1 angiotensin II receptor (Oryctolagus cuniculus, UniProt P34976); experiment: Compound was evaluated for in vitro potency against angiotensin II receptor, type 1 in isolated rabbit aorta; value ranges from 8.70-8.83; details: read-out: pA2 (converted)
T1 sequence (P34976 whole entry): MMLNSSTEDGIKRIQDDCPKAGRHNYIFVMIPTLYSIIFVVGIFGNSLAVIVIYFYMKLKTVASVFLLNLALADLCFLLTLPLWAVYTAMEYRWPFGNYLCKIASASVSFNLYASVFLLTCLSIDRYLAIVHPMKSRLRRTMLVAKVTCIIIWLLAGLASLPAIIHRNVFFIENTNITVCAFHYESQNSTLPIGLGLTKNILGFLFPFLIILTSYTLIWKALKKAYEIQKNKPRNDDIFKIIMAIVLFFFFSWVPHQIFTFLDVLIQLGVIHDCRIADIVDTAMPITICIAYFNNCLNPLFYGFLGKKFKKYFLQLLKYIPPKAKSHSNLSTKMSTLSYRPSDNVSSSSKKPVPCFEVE
How it was run: (§1)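 Isolated rabbit aortic ring preparation contracted with angiotensin II; concentration–response curves to AII run in the presence of antagonist; parallel rightward shifts analysed by Schild analysis to give pA2 and slope.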

[2] = biological target: T1, Type-1 angiotensin II receptor; experiment: Compound was evaluated for in vitro potency against angiotensin II receptor, type 1 in isolated rabbit aorta; format: tissue-based; details: read-out: pA2 (converted); how it was run: as §1
[3] = biological target: T2, Type-1 angiotensin II receptor B (Rattus norvegicus, UniProt P29089); experiment: Compound was evaluated for binding affinity against angiotensin II receptor, type 1 in rat liver
T2 sequence (P29089 whole entry): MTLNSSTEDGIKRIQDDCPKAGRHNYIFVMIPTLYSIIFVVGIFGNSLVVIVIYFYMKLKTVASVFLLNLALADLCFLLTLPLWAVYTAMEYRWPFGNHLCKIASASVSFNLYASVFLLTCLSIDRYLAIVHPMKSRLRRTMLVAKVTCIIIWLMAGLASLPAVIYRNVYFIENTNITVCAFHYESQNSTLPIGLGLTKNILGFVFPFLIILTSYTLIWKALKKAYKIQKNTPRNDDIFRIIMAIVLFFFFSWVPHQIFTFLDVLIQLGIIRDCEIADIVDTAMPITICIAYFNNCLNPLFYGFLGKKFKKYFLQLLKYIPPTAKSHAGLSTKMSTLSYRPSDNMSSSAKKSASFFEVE

[4] = biological target: T2, Type-1 angiotensin II receptor B; experiment: Compound was evaluated for binding affinity against AT1 receptor in rat liver
How it was run: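 Displacement of [125I]saralasin from AT1 receptors in rat liver membranes; compounds tested at multiple concentrations as required; Ki derived from the binding curves.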

[5] = biological target: T1, Type-1 angiotensin II receptor; experiment: Compound was evaluated for in vitro potency against AT1 receptor in isolated rabbit aorta; value ranges from 7.91-7.97; details: read-out: pA2 (converted); how it was run: as §1
[6] = biological target: T1, Type-1 angiotensin II receptor; experiment: Compound was evaluated for in vitro potency against Angiotensin II receptor, type 1 in isolated rabbit aorta; value ranges from 7.13-7.17; details: read-out: pA2 (converted); how it was run: as §1
[7] = biological target: T1, Type-1 angiotensin II receptor; experiment: Compound was evaluated for in vitro potency against angiotensin II receptor, type 1 in isolated rabbit aorta; value ranges from 8.08-8.22; details: read-out: pA2 (converted); how it was run: as §1
[8] = biological target: T1, Type-1 angiotensin II receptor; experiment: Compound was evaluated for in vitro potency against Angiotensin II receptor, type 1 in isolated rabbit aorta; value ranges from 5.53-5.69; details: read-out: pA2 (converted); how it was run: as §1

Compound: CCN(Cc1ccc(-c2ccccc2-c2nn[nH]n2)cc1)c1ncccc1C(=O)O
- Kb [1]: 2 nM

Compound: CCCCN(Cc1ccc(-c2ccccc2-c2nnn[nH]2)cc1)c1ncncc1C(=O)O
- Kb [2]: 0.117 nM
- pKi [3]: 8.50

Compound: CCCCc1ncc(C(=O)O)c(NCc2ccc(-c3ccccc3-c3nn[nH]n3)cc2)n1
- pKi [4]: 6.70
- Kb [5]: 12.3 nM

Compound: CCCCN(Cc1ccc(-c2ccccc2-c2nn[nH]n2)cc1)c1nc(C)ncc1C(=O)O
- pKi [3]: 7.82

Compound: CCCCc1ncc(C(=O)O)c(N(C)Cc2ccc(-c3ccccc3-c3nn[nH]n3)cc2)n1
- Kb [6]: 74.1 nM

Compound: CCCCN(Cc1ccc(-c2ccccc2-c2nn[nH]n2)cc1)c1ncccc1C(=O)O
- Kb [2]: 0.316 nM

Compound: CCCCN(Cc1ccc(-c2ccccc2-c2nnn[nH]2)cc1)c1nc(C)ccc1C(=O)O
- Kb [7]: 8.32 nM
- pKi [3]: 6.91

Compound: CCCN(Cc1ccc(-c2ccccc2-c2nnn[nH]2)cc1)c1ncccc1C(=O)O
- pKi [3]: 9.12

Compound: O=C(O)c1cncnc1NCc1ccc(-c2ccccc2-c2nn[nH]n2)cc1
- Kb [8]: 2950 nM

Compound: CCCN(Cc1ccc(-c2ccccc2-c2nn[nH]n2)cc1)c1nc(C)ncc1C(=O)O
- pKi [3]: 8.56
